Screening results deposited in PubChem by several laboratories.
Shown are actives, neighbours in structure and some others; about 9% of the full set was active somewhere.
M1 antag = antagonists of rat M1 muscarinic receptor. Muscarinic acetylcholine receptor M1 (Rattus norvegicus), P08482. CHO-M1 cells, Fluo-4 calcium, ACh EC80 antagonist mode; active compounds read low. B-score at 10 µM. 64,000 tested, 3.4% active. AID 628, 2007;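 active = calcium fluorescence response, raw or row-and-column corrected B-score, differing from the plate sample mean either way at a set confidence level, mostly lower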
Target sequence (P08482 whole entry, looked up): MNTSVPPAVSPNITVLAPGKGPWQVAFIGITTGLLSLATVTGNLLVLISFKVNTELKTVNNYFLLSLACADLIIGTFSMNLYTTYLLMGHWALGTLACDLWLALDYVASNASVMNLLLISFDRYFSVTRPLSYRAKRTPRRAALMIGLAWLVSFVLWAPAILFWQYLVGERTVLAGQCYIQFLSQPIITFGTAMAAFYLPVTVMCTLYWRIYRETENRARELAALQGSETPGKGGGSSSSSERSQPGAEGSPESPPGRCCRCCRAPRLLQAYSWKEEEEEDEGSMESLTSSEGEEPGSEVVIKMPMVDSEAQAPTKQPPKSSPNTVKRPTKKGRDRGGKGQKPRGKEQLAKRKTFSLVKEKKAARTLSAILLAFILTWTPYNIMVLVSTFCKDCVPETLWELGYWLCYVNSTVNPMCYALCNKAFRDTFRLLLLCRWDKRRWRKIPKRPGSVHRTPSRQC
AP complement = alternative complement pathway inhibitors, primary screen, biochemical, ELISA, human serum, orthogonally pooled compounds; AID 1235, 2008; LPS-coated ELISA, C3 deposition; tested in compound mixtures; inhibition, % at 5 µM; 62,000 tested, 0.08% active;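 active = inhibition above 30% in each of the two pooled mixtures holding the compound, so the lower value exceeds 30%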;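 note: 0% = serum in Mg-EGTA without compound and 100% = EDTA serum blank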
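Test system – human serum alternative complement pathway, C3 deposition on LPS-coated wells · Buffer or medium – diluted human serum in Mg2+-EGTA GVB++ · Compound dosing – 5 µM each compound, pools of ten, 50 µM per pool · Schedule – 1 h serum-compound exposure at 37 °C · Measured by – Anti-C3 ELISA, OD 450 nm · Read-out basis – percent inhibition of C3 deposition onto LPS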
M1 ag = M1 muscarinic receptor agonists, primary screen, CHO-M1 cells, Fluo-4 calcium, agonist mode. Muscarinic acetylcholine receptor M1. Fluo-4 calcium fluorescence; active compounds read high. B-score at 10 µM. 64,000 tested, 3% active;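 active = fluorescence rise, raw or as B-score row- and column-corrected plate score, outside the 99.7% band of its plate's samples, either direction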
mHtt clearance = clearance of mutant huntingtin inclusions, primary screen, imaging, HeLa Exon1htt(103Q)mCFP, confocal imaging; aggregate imaging; zero = plate's median compound well; inhibition, % at 1.5 µM; 47,000 tested, 0.42% active;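 active = inhibition of aggregate fluorescence above about 70%, also judged a hit by eye on the cell image, limit read from the data, passing the limit was not always enough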;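 note: cells exposed to compound for three days before fixation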
D1 allo mod = D1 CRE-luciferase signal change, two-sided – cell-based, HEK293 D1, dopamine EC30, D1 allosteric modulator project, primary screen | D(1A) dopamine receptor (Homo sapiens), P21728 | dopamine EC30 potentiation; actives deviate in either direction | B-score at 10 µM | 58,000 tested, 5.9% active | AID 641, 2007;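 active = luminescence count or its row- and column-corrected plate score outside the 99.7% band of the plate's sample wells, on either side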
D1 PAM confirm = D1 receptor positive allosteric modulators, retest, confirmation, cell-based, HEK293 D1, CRE-luciferase, duplicate. shares compounds with D1 allo mod. 2,200 tested, 88% active. luminescence at 10 µM. dopamine EC30 potentiation; active compounds read high;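 active = luminescence in either of two replicates above the same-plate mean plus 3 SD of the low-dose dopamine control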
D1 ag no DA = D1 receptor agonism without dopamine, confirmation, mechanism study for D1 allosteric modulator project, cell-based, HEK293 D1, CRE-luciferase, secondary assay 1 | shares compounds with D1 allo mod | 1,900 tested, 0.8% active | luminescence at 10 µM | luminescence, no dopamine; active compounds read high; in the data active = luminescence above about 3900
Isoprot counter = counter-screen for D1 modulators: isoproterenol response in HEK293 cells. shares compounds with D1 allo mod. HEK293 D1 CRE-luciferase, isoproterenol EC30 counter-screen. calls only at 10 µM. 2,200 tested, 63% active. AID 647;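 active = luminescence in either replicate above plate mean of wells with a partly effective reference agonist dose plus 3 SD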;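 note: isoproterenol raises cAMP through native beta-adrenoceptor Gs so signal bypasses D1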
* = called active by the depositor; i = inactive; nt = no result shown; + = active, no number.

SMILES | M1 antag | AP complement | M1 ag | mHtt clearance | D1 allo mod | D1 PAM confirm | D1 ag no DA | Isoprot counter
N#CC1=C(N)N(c2ccc(Br)cc2)C2=C(C(=O)CCC2)C1c1cccnc1 (centres undefined) | nt | 11 | nt | nt | 0.042 | nt | nt | nt
CCCSc1nsc(SCCC)c1C(N)=O | -0.55 | -4 | -0.0053 | -15 | 4.4* | 9628* | 1436 | i
CC1CN(C2CCN(C(=O)c3ccccc3Cl)CC2)CC(C)O1 (centres undefined) | 0.9 | nt | -0.51 | -1 | nt | nt | nt | nt
CCOC(=O)Cn1nc(C)c2c1CCCC2=O | nt | nt | nt | -32 | nt | nt | nt | nt
C/C(Cl)=C/Cn1c(SCc2ccc(Cl)cc2)nc2c1c(=O)[nH]c(=O)n2C | -0.45 | 10 | -0.47 | 37 | 8.8* | 10156* | 1472 | +
CCCn1c(SCC(=O)N2c3ccccc3CCc3ccccc32)nc2c1c(=O)n(C)c(=O)n2C | nt | nt | nt | 5 | nt | nt | nt | nt
COc1cc(C(=O)Nc2ccc(-c3nc4cc(C)ccc4o3)c(O)c2)cc(OC)c1OC | -0.0059 | 5 | 1 | 11 | 3.1* | 5096 | nt | i
CN(C)S(=O)(=O)c1ccc2c(c1)C(CC(=O)O)NC2=O (centres undefined) | 0.015 | 13 | 0.6 | 19 | -0.2 | nt | nt | nt
CCOC(=O)c1[nH]c2ccc(OCC)cc2c1NC(=O)CN1CCC2(CC1)OCCO2 | -0.51 | 14 | 0.038 | nt | 0.25 | nt | nt | nt
Cc1ccc(-c2cc(C(F)F)nc(NCC3CCCO3)n2)cc1 (centres undefined) | 0.62 | 0 | -0.11 | nt | 3.3* | 14888* | nt | +
c1coc(-c2nc3nc4ccccc4nc3n2CC2CCCO2)c1 (centres undefined) | nt | 22 | nt | nt | 4.8* | 10012* | 1816 | +
Cc1nc2cccc(C(=O)NC3CCCCC3)c2o1 | -0.81 | 4 | 0.079 | -66 | 14* | 19668* | nt | +
Cc1cc(C)c(C)c(OCCOCCN2CCOCC2)c1 | -0.25 | -10 | 1.2 | nt | -0.44 | nt | nt | nt
N#Cc1c(N)nc(-c2ccccc2)nc1-c1ccccc1 | 0.027 | 12 | -0.44 | nt | 18* | 18844* | 1712 | i
O=C(NCc1cccs1)C1CCCN(c2nc3ccccc3o2)C1 (centres undefined) | 0.024 | -3 | -0.48 | nt | -0.37 | nt | nt | nt
O=C(CSc1nnnn1-c1ccccc1)N1CCc2ccccc2C1 | -0.84 | 8 | 0.22 | nt | 5.4* | 5840* | nt | i
Cc1cc(-c2ccc(F)cc2)nc2cc(C(N)=O)nn12 | 0.7 | -11 | 0.6 | nt | 10* | 15420* | 1800 | +
Cc1nc(NCc2ccco2)c2oc3ccccc3c2n1 | -0.41 | 7 | -1 | -24 | 6* | 11576* | nt | +
CCOC(=O)CCn1cc(F)c(=O)n(Cc2ccccc2)c1=O | 0.86 | 15 | -0.73 | 40 | 0.08 | nt | nt | nt
Nc1nc(CN2CCN(c3ccccn3)CC2)nc(Nc2ccc(Cl)cc2)n1 | 1.2 | 13 | -1.3 | -64 | 4.3* | 6700* | 1548 | i
CC(C)(C)Nc1nc2nonc2nc1NC(C)(C)C | nt | nt | nt | -2 | nt | nt | nt | nt
NC(=O)CSc1nnc(-c2ccc(S(=O)(=O)N3CCOCC3)cc2)n1CC1CCCO1 (centres undefined) | -2 | -19 | 0.44 | 28 | nt | nt | nt | nt
COC(=O)c1sc(=S)sc1C(=O)OC | 0.26 | 7 | -0.7 | nt | 3.3* | 8136* | 1608 | i
CCOc1ccc(CCNS(=O)(=O)c2cccc3nsnc23)cc1OCC | 0.28 | 7 | 0.43 | 23 | 19* | 19296* | 1552 | +
O=C(O)CSc1nnc(-c2ccc3c(c2)OCO3)o1 | nt | nt | nt | -54 | nt | nt | nt | nt
SMILES | M1 antag | AP complement | M1 ag | mHtt clearance | D1 allo mod | D1 PAM confirm | D1 ag no DA | Isoprot counter
Cc1cc(C(=O)COC(=O)c2n[nH]c3ccccc23)c(C)n1C | -0.11 | 4 | -0.94 | 11 | nt | nt | nt | nt
NS(=O)(=O)c1ccc(CCNC2CC(=O)N(CCc3ccccc3)C2=O)cc1 (centres undefined) | 0.28 | 0 | 0.14 | 21 | 2.3* | 4996 | 1548 | i
CCCCC1C(C#N)=C(C)NC2=C1C(=O)CC(C)(C)C2 (centres undefined) | nt | nt | nt | 2 | nt | nt | nt | nt
CC(NC(=O)Nc1ccc(F)cc1F)c1ccncc1 (centres undefined) | 0.93 | -4 | -1.3 | nt | 0.021 | nt | nt | nt
CCN1CCN(c2ncnc3sc(C(=O)Nc4ccccc4F)c(C)c23)CC1 | -0.84 | 10 | 0.83 | -22 | nt | nt | nt | nt
CCn1c(SCc2nc(-c3ccc(OC)c(OC)c3)no2)nnc1-c1cccs1 | -1 | 12 | 0 | -70 | 5.3* | 11432* | 1604 | +
Cn1nnnc1SCc1csc(Nc2ccccc2)n1 | -0.054 | 17 | -0.75 | nt | 0.1 | nt | nt | nt
COc1cccc(C(=O)N(Cc2cc3cc(C)ccc3[nH]c2=O)CC2CCCO2)c1 (centres undefined) | nt | -3 | nt | nt | 0.39 | nt | nt | nt
COc1ccc(CN2C(=O)c3cccnc3C2Nc2cc(Cl)c(OC)cc2OC)cc1 (centres undefined) | -1.7 | 18 | -0.88 | nt | 6.5* | 10420* | nt | +
N#CCCCn1c(-c2ccccc2)noc1=O | 0.15 | 10 | -0.27 | 17 | 6.4* | 4628 | 1604 | i
COc1ncnc2c1N[C@@](C)(O)c1c(F)c(F)c(F)c(F)c1S2 | 0.25 | 1 | 1.7 | nt | 5.7* | 8300* | 1556 | i
Cc1noc(C)c1CSc1ncnc2sc(C)c(C)c12 | -0.13 | 24 | 0.68 | -29 | 5.2* | 10232* | 1588 | +
COc1cccc(N(C(=O)c2cccs2)c2nc3ccccc3s2)c1 | 0.81 | 1 | -1 | 58 | 7.6* | 7024* | nt | +
CCOC(=O)c1cc(-c2ccccc2)sc1N | 0.0059 | 11 | 0.47 | nt | 12* | 19816* | 1684 | +
COc1ccc(-c2cc(C(F)(F)F)nc(N3CCN(C)CC3)n2)cc1 | nt | -6 | nt | nt | 0.072 | nt | nt | nt
O=C(CSc1nnc2scc(-c3ccccc3)n12)NCc1ccc2c(c1)OCO2 | nt | 14 | nt | -18 | 7.1* | 15400* | 1784 | +
CCOC(=O)c1ccc(NC(=O)C2CCCO2)cc1 (centres undefined) | 0.28 | 18 | 0.5 | nt | 23* | 6456 | 1748 | i
CCc1[nH]nc2c1C1(CCN(C(=O)c3ccccc3)CC1)C(C#N)=C(N)O2 | 0.29 | 0 | 0.39 | -10 | 0.63 | nt | nt | nt
